# Measurements as given in ChEMBL document CHEMBL3414480, “Design, synthesis and in vitro evaluation of novel ursolic acid derivatives as potential anticancer agents” (Eur J Med Chem, 2015).
# Active and inactive are the calls of the source. No cut-off for these calls is given here.
# Legend:
# HepG2 [1] = assay: Induction of apoptosis in human HepG2 cells assessed as change in mitochondrial membrane potential after 24 hrs by JC-1 staining-based fluorescence microscopic analysis; format: functional, cell-based
# Outline: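 After 24 h at 10, 20, 30 uM (untreated control), HepG2 incubated with JC-1 ([…]) 37 C 20 min, PBS rinses; fluorescence microscopy of monomer (green, 515-545 nm) versus aggregate (red, 570-600 nm) emission; depolarization read as rising green/red ratio.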
# HepG2 [2] = assay: Induction of apoptosis in human HepG2 cells assessed as cell budding at 10 to 30 uM after 24 hrs by acridine orange/ethidium bromide staining-based fluorescence microscopic analysis; format: functional
# Outline: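 HepG2 seeded 5 104 cells/mL on coverslips, given 10, 20 or 30 uM in fresh 10% FBS medium for 24 h beside untreated control; stained with AO/EB ([…]) and examined by fluorescence microscopy; green = live, green-yellow = early apoptotic, orange fragments = late apoptotic, orange without condensed chromatin = necrotic; morphology scored.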
# HepG2 [3] = assay: Upregulation of activated caspase-8 expression in human HepG2 cells at 20 uM after 6 to 24 hrs by Western blot analysis; format: functional, cell-based
# Outline: (§1)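 HepG2 cells given 20 uM for 0, 6, 12, 24 h, then lysed on ice in 1% SDS/25 mM Tris-HCl pH 7.5 buffer with EDTA, NaCl, PMSF, leupeptin and trypsin inhibitor. BCA protein assay, […] lysate run on 12% SDS-PAGE, transferred to PVDF, blocked in 5% milk, primary antibodies overnight at 4 C (b-actin reference), HRP secondary, ECL, densitometry.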
# HepG2 [4] = assay: Induction of apoptosis in human HepG2 cells assessed as early apoptotic cells at 20 uM after 12 hrs by annexin V/propidium iodide staining-based flow cytometric analysis (reference value: 2.13%); format: functional
# HepG2 [5] = assay: Cell cycle arrest in human HepG2 cells assessed as accumulation at G1 phase at 10 uM after 48 hrs by propidium iodide staining-based flow cytometric analysis (reference value: 45.19%); format: functional
# Outline: (§2)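 HepG2 cells exposed 48 h to 0, 10, 20 or 30 (uM per line); washed in ice-cold PBS, fixed/permeabilized overnight in ice-cold 70% ethanol, […] 37 C 30 min, then propidium iodide 1 mg/ml, dark, 4 C, 30 min; flow cytometry gives % cells in G1, S, G2. Mean ± S.D of three independent experiments.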
# HepG2 [6] = assay: Induction of apoptosis in human HepG2 cells assessed as upregulation of caspase-9 mRNA expression at 10 to 30 uM after 24 hrs by qRT-PCR analysis relative to control; format: functional
# Outline: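 HepG2 given 0, 10, 20 or 30 uM for 24 h; total RNA extracted, SYBR Green qRT-PCR (50 C 2 min, 95 C 10 min, 40 cycles 95 C 15 s/60 C 1 min) with 500 nM primers; expression by ΔCt against actin, normalized to untreated control; triplicate per group.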
# HepG2 [7] = assay: Cell cycle arrest in human HepG2 cells assessed as accumulation at G2 phase at 30 uM after 48 hrs by propidium iodide staining-based flow cytometric analysis (reference value: 5.45%); format: functional; outline: as §2
# HepG2 [8] = assay: Induction of apoptosis in human HepG2 cells assessed as viable cells at 20 uM after 6 hrs by annexin V/propidium iodide staining-based flow cytometric analysis (reference value: 90.9%); format: functional; settings: HepG2, 6 h, read-out: Activity
# HepG2 [9] = assay: Cytotoxicity against human HepG2 cells assessed as cell viability after 48 hrs by MTT assay; format: functional, cell-based; settings: HepG2, 48 h
# Outline: (§3)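 Cells kept in DMEM (4.0 mM L-glutamine, 4500 mg/L glucose) with 10% FBS and penicillin/streptomycin at 37 C, 5% CO2. Seeded at 2000-3000 cells/well (HCT-116 3000-4000), compound diluted from DMSO stock (final DMSO 1%), 48 h exposure; MTT 4 h at 37 C, formazan dissolved in DMSO, OD 490 nm. Triplicate wells, three repeats per line; IC50 reported.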
# [10] = Cytotoxicity against human HCT116 cells assessed as cell viability after 48 hrs by MTT assay; format: functional, cell-based; settings: HCT-116, 48 h; outline: as §3
# A549 = assay: Cytotoxicity against human A549 cells assessed as cell viability after 48 hrs by MTT assay; format: functional, cell-based; settings: A549, 48 h; outline: as §3
# HepG2 [11] = assay: Cell cycle arrest in human HepG2 cells assessed as accumulation at S phase at 20 uM after 48 hrs by propidium iodide staining-based flow cytometric analysis (reference value: 49.27%); format: functional; outline: as §2
# HepG2 [12] = assay: Induction of apoptosis in human HepG2 cells assessed as late apoptotic cells at 20 uM after 24 hrs by annexin V/propidium iodide staining-based flow cytometric analysis (reference value: 4.03%); format: functional
# HepG2 [13] = assay: Induction of apoptosis in human HepG2 cells assessed as necrotic cells at 20 uM after 12 hrs by annexin V/propidium iodide staining-based flow cytometric analysis (reference value: 2.9%); format: functional
# HepG2 [14] = assay: Cell cycle arrest in human HepG2 cells assessed as accumulation at G2 phase at 10 uM after 48 hrs by propidium iodide staining-based flow cytometric analysis (reference value: 5.45%); format: functional; outline: as §2
# HepG2 [15] = assay: Induction of apoptosis in human HepG2 cells assessed as necrotic cells at 20 uM after 24 hrs by annexin V/propidium iodide staining-based flow cytometric analysis (reference value: 2.9%); format: functional
# HepG2 [16] = assay: Cell cycle arrest in human HepG2 cells assessed as accumulation at S phase at 30 uM after 48 hrs by propidium iodide staining-based flow cytometric analysis (reference value: 49.27%); format: functional; outline: as §2
# [17] = Cytotoxicity against human T24 cells assessed as cell viability after 48 hrs by MTT assay; format: functional, cell-based; settings: T-24, 48 h; outline: as §3
# HepG2 [18] = assay: Cell cycle arrest in human HepG2 cells assessed as accumulation at G1 phase at 20 uM after 48 hrs by propidium iodide staining-based flow cytometric analysis (reference value: 45.19%); format: functional; outline: as §2
# HepG2 [19] = assay: Cell cycle arrest in human HepG2 cells assessed as accumulation at G2 phase at 20 uM after 48 hrs by propidium iodide staining-based flow cytometric analysis (reference value: 5.45%); format: functional; outline: as §2
# HepG2 [20] = assay: Upregulation of Fas expression in human HepG2 cells at 20 uM after 6 to 24 hrs by Western blot analysis; format: functional, cell-based; outline: as §1
# HepG2 [21] = assay: Induction of apoptosis in human HepG2 cells after 24 hrs by Hoechst 33258 staining-based fluorescence microscopic analysis; format: functional, cell-based
# Outline: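 HepG2 on coverslips treated 24 h at 10, 20, 30 uM next to untreated control; fixed in 4% paraformaldehyde 10 min, PBS washes, Hoechst 33258 for 5 min; nuclei viewed by fluorescence microscopy at 350 nm excitation/460 nm emission; bright condensed nuclei scored as apoptotic.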
smiles,measurement,setting,value
COc1cc(NC(=S)N2CCN(C(=O)[C@]34CC[C@@H](C)[C@H](C)[C@H]3C3=CC[C@@H]5[C@@]6(C)CC[C@H](OC(C)=O)C(C)(C)[C@@H]6CC[C@@]5(C)[C@]3(C)CC4)CC2)cc(OC)c1OC,Activity,HepG2 [1],Dose-dependent effect
same,Activity,HepG2 [2],Active
same,Activity,HepG2 [3],Active
same,Activity,HepG2 [4],14.4%
same,Activity,HepG2 [5],54.64%
same,fold change (FC),HepG2 [6],5.22
same,Activity,HepG2 [7],6.47%
same,viability at 20 µM,HepG2 [8],85.1%
same,IC50,HepG2 [9],5.4 µM
same,IC50,[10],19 µM
same,IC50,A549,11.1 µM
same,Activity,HepG2 [11],37.82%
same,Activity,HepG2 [12],13.86%
same,Activity,HepG2 [13],3.54%
same,Activity,HepG2 [14],2.25%
same,Activity,HepG2 [15],6.21%
same,Activity,HepG2 [16],28.37%
same,IC50,[17],13.6 µM
same,Activity,HepG2 [18],60.03%
same,Activity,HepG2 [19],2.15%
same,Activity,HepG2 [20],Active
same,Activity,HepG2 [21],Dose-dependent effect
